# Test results taken from ChEMBL document CHEMBL1275301, “Antihypertensive activity of newer 1,4-dihydro-5-pyrimidine carboxamides: synthesis and pharmacological evaluation” (2010).
# Activity calls are given as the source filed them. The rule behind the calls is not given here.
# How the values were obtained:
# Rattus norvegicus [1] = assay: Antihypertensive activity against DOCA-salt induced hypertension in albino rat assessed as reduction in systolic blood pressure at 10 mg/kg, po after 30 mins by tail-cuff method; type: functional; details: Artery, 0.5 h
# Method in brief: (§1)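 Rats given DOCA 20 mg/kg s.c. twice weekly in olive oil for 4 weeks, with 1% w/v NaCl as drinking water, reaching systolic 160–180 mm Hg. Rats were trained in restrainer and tail-cuff sessions. Compounds in 0.5% CMC were dosed at 10 mg/kg by oral feeding needle, with vehicle and nifedipine groups. BP was read before dosing and after, with the tail warmed at 37 °C for 2–5 min. Each compound was run three times in one week and readings averaged.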
# Rattus norvegicus [2] = assay: Antihypertensive activity against DOCA-salt induced hypertension in albino rat assessed as reduction in systolic blood pressure at 10 mg/kg, po after 720 mins by tail-cuff method; type: functional; details: Artery, 12 h; method in brief: as §1
# Rattus norvegicus [3] = assay: Antihypertensive activity against DOCA-salt induced hypertension in albino rat assessed as reduction in systolic blood pressure at 10 mg/kg, po after 300 mins by tail-cuff method; type: functional; details: Artery, 5 h; method in brief: as §1
# Rattus norvegicus [4] = assay: Antihypertensive activity against DOCA-salt induced hypertension in albino rat assessed as reduction in systolic blood pressure at 10 mg/kg, po after 240 mins by tail-cuff method; type: functional; details: Artery, 4 h; method in brief: as §1
# Rattus norvegicus [5] = assay: Antihypertensive activity against DOCA-salt induced hypertension in albino rat assessed as reduction in systolic blood pressure at 10 mg/kg, po after 600 mins by tail-cuff method; type: functional; details: Artery, 10 h; method in brief: as §1
# Rattus norvegicus [6] = assay: Antihypertensive activity against DOCA-salt induced hypertension in albino rat assessed as reduction in systolic blood pressure at 10 mg/kg, po after 120 mins by tail-cuff method; type: functional; details: Artery, 2 h; method in brief: as §1
# Rattus norvegicus [7] = assay: Antihypertensive activity against DOCA-salt induced hypertension in albino rat assessed as reduction in systolic blood pressure at 10 mg/kg, po after 60 mins by tail-cuff method; type: functional; details: Artery, 1 h; method in brief: as §1
# Rattus norvegicus [8] = assay: Antihypertensive activity against DOCA-salt induced hypertension in albino rat assessed as reduction in systolic blood pressure at 10 mg/kg, po up to 360 mins by tail-cuff method; type: functional, organism-based; parameters: dose 10 mg/kg; details: Artery; method in brief: as §1
# Rattus norvegicus [9] = assay: Antihypertensive activity against DOCA-salt induced hypertension in albino rat assessed as reduction in systolic blood pressure at 10 mg/kg, po after 360 mins by tail-cuff method; type: functional; details: Artery, 6 h; method in brief: as §1
# Rattus norvegicus [10] = assay: Antihypertensive activity against DOCA-salt induced hypertension in albino rat assessed as reduction in systolic blood pressure at 10 mg/kg, po after 15 mins by tail-cuff method; type: functional; details: Artery, 0.25 h; method in brief: as §1
# Rattus norvegicus [11] = assay: Antihypertensive activity against DOCA-salt induced hypertension in albino rat assessed as reduction in systolic blood pressure at 10 mg/kg, po after 900 mins by tail-cuff method; type: functional; details: Artery, 15 h; method in brief: as §1
# Rattus norvegicus [12] = assay: Antihypertensive activity against DOCA-salt induced hypertension in albino rat assessed as reduction in systolic blood pressure at 10 mg/kg, po after 180 mins by tail-cuff method; type: functional; details: Artery, 3 h; method in brief: as §1
Structure (SMILES),inhibition in vivo at 10 mg/kg (Rattus norvegicus [1]),inhibition in vivo at 10 mg/kg (Rattus norvegicus [2]),inhibition in vivo at 10 mg/kg (Rattus norvegicus [3]),inhibition in vivo at 10 mg/kg (Rattus norvegicus [4]),inhibition in vivo at 10 mg/kg (Rattus norvegicus [5]),inhibition in vivo at 10 mg/kg (Rattus norvegicus [6]),inhibition in vivo at 10 mg/kg (Rattus norvegicus [7]),Activity (Rattus norvegicus [8]),inhibition in vivo at 10 mg/kg (Rattus norvegicus [9]),inhibition in vivo at 10 mg/kg (Rattus norvegicus [10]),inhibition in vivo at 10 mg/kg (Rattus norvegicus [11]),inhibition in vivo at 10 mg/kg (Rattus norvegicus [12])
CC1=C(C(=O)Nc2ccc(Br)cc2)C(c2ccc(Cl)cc2Cl)N=C(SCc2ccc(Cl)cc2)N1 (stereo not drawn),6.7%,25.8%,38.5%,32.3%,30.3%,17.5%,11.8%,Active,39.7%,4.1%,22.1%,23.2%
COc1ccc(C2N=C(SCc3cccc(Cl)c3)NC(C)=C2C(=O)Nc2ccc(Br)cc2)cc1 (stereo not drawn),7.7%,26.8%,39%,33.8%,32.8%,21.1%,15.4%,Active,39.7%,3.1%,22.6%,27.3%
CC1=C(C(=O)Nc2ccc(F)cc2)C(c2ccc([N+](=O)[O-])cc2)N=C(SCc2ccc(F)cc2)N1 (stereo not drawn),5.7%,19.6%,30.3%,25.6%,25.6%,17%,10.8%,Active,33%,3.1%,13.8%,20.1%
CC1=C(C(=O)Nc2ccc(F)cc2)C(c2ccc([N+](=O)[O-])cc2)N=C(SCc2cccc(Cl)c2)N1 (stereo not drawn),4.1%,12.9%,18.5%,15.9%,16.4%,9.8%,7.2%,Active,21.1%,2.1%,10.8%,11.9%
COc1ccc(C2N=C(SCc3ccc(Cl)cc3)NC(C)=C2C(=O)Nc2ccc(Br)cc2)cc1 (stereo not drawn),7.2%,23.7%,37.9%,29.2%,30.3%,16.5%,12.3%,Active,39.2%,3.1%,20%,22.7%
CC1=C(C(=O)Nc2ccc(Br)cc2)C(c2ccc(Cl)cc2Cl)N=C(SCc2ccccc2)N1 (stereo not drawn),3.6%,11.3%,22.1%,17.4%,17.4%,10.3%,6.7%,Active,24.2%,1.5%,8.2%,13.4%
COc1ccc(C2N=C(SCc3ccccc3Cl)NC(C)=C2C(=O)Nc2ccc(Br)cc2)cc1 (stereo not drawn),4.6%,10.8%,17.9%,15.4%,13.3%,8.2%,6.7%,Active,20.6%,3.1%,7.2%,11.3%
CC1=C(C(=O)Nc2ccc(F)cc2)C(c2ccc([N+](=O)[O-])cc2)N=C(SCc2ccc(Cl)cc2)N1 (stereo not drawn),6.7%,22.2%,37.9%,33.3%,28.2%,16%,11.8%,Active,39.7%,3.6%,16.9%,23.2%
CC1=C(C(=O)Nc2ccc([N+](=O)[O-])cc2)C(c2cccc([N+](=O)[O-])c2)N=C(SCc2ccccc2Cl)N1 (stereo not drawn),3.6%,11.3%,15.9%,12.8%,13.3%,7.7%,6.7%,Active,17.5%,2.1%,7.2%,9.3%
COc1ccc(C2N=C(SCc3cccc(Cl)c3)NC(C)=C2C(=O)Nc2ccc(F)cc2)cc1OC (stereo not drawn),5.2%,15.5%,16.4%,14.9%,17.4%,10.8%,8.2%,Active,20.1%,2.1%,13.3%,13.4%
CC1=C(C(=O)Nc2ccc(F)cc2)C(c2ccc([N+](=O)[O-])cc2)N=C(SCc2ccccc2)N1 (stereo not drawn),7.2%,27.3%,38.5%,32.3%,32.3%,18%,12.3%,Active,38.7%,3.1%,21%,23.7%
CC1=C(C(=O)Nc2ccc(F)cc2)C(c2ccc([N+](=O)[O-])cc2)N=C(SCc2ccccc2Cl)N1 (stereo not drawn),3.1%,13.9%,18.5%,15.9%,17.4%,8.8%,6.2%,Active,21.6%,1.5%,11.3%,12.4%
COc1ccc(C2N=C(SCc3ccccc3)NC(C)=C2C(=O)Nc2ccc(F)cc2)cc1OC (stereo not drawn),3.6%,1.5%,7.2%,11.8%,3.1%,8.8%,6.2%,Active,3.6%,1.5%,1%,12.9%
CC1=C(C(=O)Nc2ccc([N+](=O)[O-])cc2)C(c2cccc([N+](=O)[O-])c2)N=C(SCc2ccc(Cl)cc2)N1 (stereo not drawn),3.1%,15.5%,24.1%,20%,26.2%,12.4%,6.7%,Active,33%,2.1%,12.3%,14.9%
